Bioassay records from PubChem BioAssay.
p97 inhibitor = inhibitors of human p97 ATPase, primary screen, biochemical. Transitional endoplasmic reticulum ATPase (Homo sapiens), P55072. inhibition, % at 8 µM. AID 1481, 2009. recombinant p97 ATPase, Kinase-Glo ATP luminescence, 3 h. 220,000 compounds, 0.42% hits; in the data active = inhibition above about 15%;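 note: 0% = DMSO vehicle and 100% = wells lacking enzyme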
ROMK primary = ROMK potassium channel modulators, primary screen, cell-based, thallium flux, MLSMR library; ATP-sensitive inward rectifier potassium channel 1 (Homo sapiens), P48048; Tet-inducible ROMK, thallium flux fluorescence; actives lie on both sides; B-score at 10 µM; 130,000 compounds, 2% hits; AID 1918, 2009;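 active = signal ratio slope over the read window, or its plate-corrected B-score, at least 3 SD from the plate mean, either direction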;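 note: B-score of the F/F0 ratio slope over 7 to 12 s after thallium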
Mdm2 ligase inh = MDM2-luciferase reporter signal enhancers, primary screen, MDM2 E3 ligase inhibitor project, cell-based, luminescence, 1536-well. signal enhancement, % at 5 µM. E3 ubiquitin-protein ligase Mdm2 (Homo sapiens), Q00987. cell-based MDM2 ubiquitination luciferase reporter, 2 h; 0 = plate control, 100 = twice control, blank-subtracted. 210,000 compounds, 0.11% hits;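 active = signal enhancement of 30% or more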;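 note: luminescence tracks abundance of the self-degrading MDM2-luciferase fusion protein; higher signal means inhibition of MDM2 E3 ligase activity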
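Assay system: stable mammalian line carrying autodegrading MDM2–luciferase fusion reporter; Input: 2000 cells in each well; Compound dosing: single-point 5 µM; Schedule: 2 h compound exposure at 37 °C; Signal: SteadyLite luciferase luminescence after 15 min room-temperature reagent incubation; Evaluation: % luminescence enhancement versus blank-corrected plate control mean; Benchmarks: plate controls and plate blanks.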
PKD1 kinase inh = inhibitors of human PKD1 kinase, biochemical, fluorescence polarization | inhibition, % (test concentration not listed) | PKD1 kinase fluorescence polarization assay | AID 797, 2007 | 200,000 compounds, 0.056% hits; in the data active = inhibition above about 50%
Cl transport mod = KCC2 cotransporter modulators, thallium flux, primary screen, cell-based, HEK293 KCC2, FluoZin-2 fluorescence, MLSMR. Solute carrier family 12 member 5 (Homo sapiens), Q9H2X9. 190,000 compounds, 2.2% hits. KCC2 cells, thallium flux FluoZin-2 fluorescence. B-score of Tl+ flux slope (higher = more flux/activation; lower = inhibition) at 10 µM. AID 1456, 2008;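 active = thallium flux slope and its plate-corrected score both differing from the plate sample mean at a set confidence after two filtering rounds, in either direction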;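 note: slope of fluorescence scaled to starting intensity during 10 to 20 s after thallium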
Redox H2O2 prof = compounds producing H2O2 with reducing agent – biochemical, NIH compound library profiling, artefact control for MLSCN library redox annotation, primary screen | activation, % at 10 µM | 200,000 compounds, 0.03% hits | AID 878, 2007 | DTT-dependent redox cycling H2O2, phenol red/HRP absorbance; 100% = 100 µM peroxide control, 0% = buffer;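 active = activation of at least 50% relative to the plate's high and low controls in the primary single-dose screen; inactive = activation below 50%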;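 note: compound incubated with DTT at 0.8 mM final as the reducing agent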
* = called active by the depositor; i = inactive; · = no result given. Rows were chosen to be rich in hits. Some 3.4% of all compounds tested hit in one or more screens of this group.

SMILES	p97 inhibitor	ROMK primary	Mdm2 ligase inh	PKD1 kinase inh	Cl transport mod	Redox H2O2 prof
COc1ccc(Cn2c(=S)[nH]c3ccsc3c2=O)cc1	2	1.1	-1	-9	26*	0
COc1ccc(Nc2ccc(OC)cc2)cc1	15*	·	-7	·	0.34	·
Cc1[nH]n(-c2ccc(Cl)cc2)c(=O)c1/C=N/c1nnc(-c2ccccc2)s1	-5	1.1	-2	-3	45*	0
Cc1c2cc(O)c(=O)cc-2oc2cc(O)c(O)cc12	29*	·	-8	-10	i	0
CSc1nsc2nc(=O)c(/C=C3\C=Nc4ccccc43)c(N)n12	10	2.1*	0	1	-3.1*	3
CCn1c(N2CCN(CC(=O)c3ccc(OC)cc3)CC2)nc2ccccc21	-4	-0.66	7	-7	·	-4
O=C(NCC1CCCO1)C(c1cccs1)N(Cc1ccccc1)C(=O)c1ccc(-c2ccccc2)[nH]1 (centres undefined)	-6	-1.4	0	0	-4	-1
CCn1c(CCC(=O)O)nc2cc(S(=O)(=O)N(C)C)ccc21	1	0.45	-5	-10	-0.0057	0
CC(C)(C)C(=O)NC(=S)NNC(=O)c1sc2ccccc2c1Cl	-5	7.3*	·	-4	48*	-1
CCOC(=O)c1c(NC(=O)C2C3C=CC(C3)C2C(=O)O)sc2c1CCC(CC)C2 (centres undefined)	-5	·	-9	8	-5.8*	0
COc1ccc(-n2cc(-c3ccccc3)[nH]c2=S)cc1	-2	·	-11	-4	18*	0
COc1ccc(S(=O)(=O)N[C@H](C(=O)O)C(C)C)cc1	1	0.51	-9	5	-0.18	3
O=C(O)c1cccc(-n2cccc2/C=C2/NC(=O)N(c3ccc(Cl)cc3)C2=O)c1	18*	1.4	-5	-8	-2.1	0
COc1ccc(C(=O)N2C(=S)NC(=O)/C2=C\c2ccc(C)cc2)cc1	-3	0.24	-4	1	7.9*	0
O=S(=O)(NCc1csc(-c2cccs2)n1)c1cccs1	2	·	-7	·	-4.1	·
CC1CN(C(=O)c2ccc(Oc3ccccc3)cc2)CC(C)O1 (centres undefined)	2	-0.33	-7	0	-0.52	0
COc1ccc(-c2nc3ccccc3n2Cc2ccccc2)cc1	-3	-0.58	-11	-3	-0.24	0
CCOC(=O)CSc1nc2sc3c(c2c(=O)n1C1CCCCC1)CCN(C)C3	3	-3.5*	·	3	0.19	1
CC(C)(C)C(=O)NC(=C(Cl)Cl)P(=O)(O)O	4	·	-3	-4	-3.8*	1
CCc1nnc(NS(=O)(=O)c2ccc(NC(=S)NC(=O)c3ccccc3)cc2)s1	0	0.08	-1	-9	-1	0
CCOC(=O)c1sc(=NC(=O)CCS(=O)(=O)c2ccccc2)n(C)c1C	0	0.25	2	91*	0.15	0
Cc1ccc(-n2c(=S)[nH]c3sc4c(c3c2=O)CCc2ccccc2-4)cc1	4	·	-13	0	9.1*	0
O=C(NCc1ccco1)C1CCCN1C(=O)Nc1ccccc1 (centres undefined)	3	0.0025	-11	1	-0.47	-1
O=[N+]([O-])c1ccc(N/N=C/c2sc(N3CCOCC3)nc2-c2ccccc2)c(S(=O)(=O)Nc2ccccc2Cl)c1	8	-5*	·	0	-1.4	-1
CC(C)CNC(=S)NC(=O)c1ccc([N+](=O)[O-])cc1	-3	-0.73	-24	6	20*	-4
SMILES	p97 inhibitor	ROMK primary	Mdm2 ligase inh	PKD1 kinase inh	Cl transport mod	Redox H2O2 prof
O=C(CSc1ncn[nH]1)Nc1nc(-c2ccccc2)ns1	-4	·	-26	2	-0.22	-1
Cc1ccc2cccc(NC(=S)NC(=O)c3ccn(C)n3)c2n1	-4	-0.14	-10	2	·	0
CCOc1ccc(/C=C/C(=O)c2cc(Br)ccc(=O)c2O)cc1	2	0.76	16	-21	31*	3
O=C(NNC(=S)Nc1ccc(F)cc1)c1ccccc1OC(F)F	2	0.95	-11	3	0.33	-1
CCn1c(SCC(=O)NC(=O)NCc2ccco2)nc2sc(C)c(C)c2c1=O	0	0.76	-29	-9	16*	-1
Cc1ccc(C(=O)Nc2c(C)cc(-c3ccc(Cl)cc3)oc2=O)cc1	3	·	-3	-6	·	3
CC(C)c1ccc(NC(=O)c2cccnc2)cc1	5	0.017	-3	-12	-0.59	1
COCCNC(=S)NC1CC2CCCC(C1)N2Cc1ccco1 (centres undefined)	-2	·	-27	-7	0.16	-5
CCC(=O)NC1=C(NC(C)c2ccccc2)C(=O)c2ccccc2C1=O (centres undefined)	-6	0.0011	-14	2	-1	0
O=C(NN=C1c2ccccc2-c2ccccc21)c1ccccc1Br	-5	·	-23	2	14*	-4
CCc1ccc2c(c1)c(N=NC1=NC(=O)CS1)c(O)n2C	-7	·	1	-3	9.4*	-4
COc1ccc(CNS(=O)(=O)c2ccc3c(c2)CCN3C(=O)C2CC2)cc1	-6	0.009	-5	2	-0.0031	0
CC(C)N(C(=O)COC(=O)c1ccccc1C(=O)c1ccc(Cl)c([N+](=O)[O-])c1)C(C)C	-1	1.5	-9	5	-0.03	0
CCOC(=O)N1CCN(Cc2cc(=O)oc3ccc(Cl)cc23)CC1	1	-0.97	-8	8	0.76	2
O=C(N/N=C/c1ccc([N+](=O)[O-])s1)c1ccccc1Br	3	·	-12	0	0.9	1
C=CCN(CC=C)C(=S)NC(=O)c1ccc([N+](=O)[O-])cc1	-5	·	0	0	46*	0
Cc1n[nH]c(C)c1N1C(=O)c2cccc3c(N4CCCCCC4)ccc(c23)C1=O	1	·	-15	-12	i	0
CCOC(=O)c1[nH]c2ccc(Br)cc2c1NC(=O)CCN1CCN(C(=O)OCC)CC1	3	-1.4	-3	-3	·	-1
COc1ccc(S(=O)(=O)N2CCCCCC2)cc1C(=O)OC(C)C(N)=O (centres undefined)	1	·	·	·	-0.77	·
COc1ccc(OC)c(NC(=O)C(=O)NNC(=O)COc2ccc(Br)cc2C)c1	-6	1.6*	1	-4	91*	-1
Cc1ccc2[nH]c(O)c(N=Nc3nc4ccccc4s3)c2c1	10	·	·	·	40*	·
Cc1noc(C)c1CSc1nc2ccccc2nc1NS(=O)(=O)c1ccc(Cl)cc1	-5	-3.1*	-7	3	·	1
CCCCC(=O)Nc1ccc(NC(=O)c2ccc([N+](=O)[O-])cc2)cc1OC	3	0.28	-3	-11	-0.45	1
